Columns and labels:
[1] = ref [10], [11]; cited from earlier work
[2] = test system: HapMap lymphoblastoid cell lines; assay: Apoptosis, Annexin V / PI flow cytometry; type: cell-based, human; conditions: 0, 5 or 10 μM DEB, 24 h, 18 cell lines; Anova p < 0.001
[3] = test system: HapMap lymphoblastoid cell lines; assay: Micronuclei; type: cell-based, human; conditions: then 96 h in fresh media, averaged over all cell lines
Method in brief: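 Ten GSTT1-negative and 8 GSTT1-positive lymphoblastoid lines were grown in RPMI 1640 with 15% heat-inactivated FBS at 37 °C, 5% CO2, passage <10. Cells were seeded at 0.5 million per 4 ml and rested 24 h. They were exposed to 0, 5 or 10 μM test compound for 6 h in triplicate, pelleted, then held 96 h in fresh medium. Micronuclei were scored with the Litron kit by flow cytometry.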

[4] = CellTiter Glo cytotoxicity; type: cell-based; conditions: human
Method in brief: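 Human HapMap lymphoblastoid lines grown in RPMI 1640 with 15% heat-inactivated FBS at 37 °C, 5% CO2, low passage (<10). Preliminary cytotoxicity dose-response to the test compound (a diepoxide) read by CellTiter Glo as cellular ATP level; IC50 taken from the dose-response curves.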

## C1OC1C1CO1 (centres unmarked) [DEB, 1,2,3,4-diepoxybutane]
[1]
  mutagenic potency as compared to BD-derived monoepoxides: up to 200 fold
[2]
  percentage of Annexin V-labeled cells: increase in the percentage of Annexin V-labeled cells
[3]; 5 μM DEB 6 h
  fold increase of mean percent of MN positive cells: 1.8 fold
[3]; 10 μM DEB 6 h
  fold increase of mean percent of MN positive cells: 2.4 fold
[4]
  IC50: 2 to 6 µM
